Active and inactive are the calls of the source. The calls are words filed in the database; no cut-off is given here.
Key:
[1] = Inhibition of Saccharomyces cerevisiae alpha-glucosidase using p-nitro-phenyl-alpha-D-glucopyranoside as substrate preincubated with enzyme followed by substrate addition measured after 10 mins for every 2.5 to 5 mins
Saccharomyces cerevisiae [2] = experiment: Inhibition of Saccharomyces cerevisiae alpha-glucosidase using p-nitro-phenyl-alpha-D-glucopyranoside as substrate at 200 uM preincubated with enzyme followed by substrate addition measured after 10 mins for every 2.5 to 5 mins relative to control
In short: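 Sample mixed with baker's yeast alpha-glucosidase stock (0.11 U/ml in 50 mM PBS) and preincubated at 36 °C. pNPG stock (1.35 mM) then added, incubated 10 min at 36 °C, and absorbance at 405 nm read every 2.5–5 min. PBS replaced sample as control. % inhibition = [1 − (ΔAbs sample/ΔAbs control)] × 100; triplicates; IC50 from six-concentration dose-inhibition curve.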

Saccharomyces cerevisiae [3] = experiment: Mixed type inhibition of Saccharomyces cerevisiae alpha-glucosidase using p-nitro-phenyl-alpha-D-glucopyranoside as substrate preincubated with enzyme followed by substrate addition measured after 10 mins by Lineweaver-Burk plot analysis
In short: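 Baker's yeast α-glucosidase (stock 0.11 U/ml in 50 mM PBS) mixed with sample and incubated at 36 °C, then p-nitrophenyl-α-D-glucopyranoside added at various concentrations and incubated at 36 °C for 10 min. Initial velocity was taken as the rate of change of absorbance at 405 nm per min. Inhibition type was assigned from Lineweaver-Burk plots.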

Saccharomyces cerevisiae [4] = experiment: Competitive inhibition of Saccharomyces cerevisiae alpha-glucosidase using p-nitro-phenyl-alpha-D-glucopyranoside as substrate preincubated with enzyme followed by substrate addition measured after 10 mins by Lineweaver-Burk plot analysis
In short: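 Baker's yeast alpha-glucosidase (stock 0.11 U/ml in 50 mM PBS) with pNPG at various concentrations, 36 °C. Initial velocity taken as the per-minute change in 405 nm absorbance. Inhibition type assigned from Lineweaver-Burk plots at several inhibitor levels plus an uninhibited series.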

SMILES | IC50 [1] | inhibition (Saccharomyces cerevisiae [2]) | inhibition (Saccharomyces cerevisiae [3]) | inhibition (Saccharomyces cerevisiae [4])
O=C1C[C@@H](O[C@@H]2O[C@H](CO)[C@@H](O)[C@H](OC(=O)Cc3ccccc3)[C@H]2OC(=O)Cc2ccc(O)cc2)CO1 | 145 µM | 58.9% | Active | –
COC(=O)/C=C/c1ccc(O)c(O)c1 | – | 1.6% | – | –
CC1=CC(=O)CC(C)(C)[C@@]1(O)/C=C/[C@@H](C)O[C@@H]1O[C@H](CO)[C@@H](O)[C@H](O)[C@H]1O | – | 13.7% | – | –
O=C1C[C@@H](O[C@@H]2O[C@H](CO)[C@@H](O)[C@H](OC(=O)Cc3ccc(O)cc3)[C@H]2OC(=O)Cc2ccc(O)cc2)CO1 | 152 µM | 58.3% | – | –
CC1=CC(=O)CC(C)(C)[C@]1(O)/C=C/[C@@H](C)O[C@@H]1O[C@H](CO)[C@@H](O)[C@H](O)[C@H]1O | – | 9.4% | – | –
COC(=O)C[C@@H](CO)O[C@@H]1O[C@H](CO)[C@@H](O)[C@H](O)[C@H]1OC(=O)C(=O)c1ccc(O)cc1 | 165 µM | 56.6% | – | –
COC(=O)C[C@@H](CO)O[C@@H]1O[C@H](CO)[C@@H](O)[C@H](OC(=O)Cc2ccccc2)[C@H]1OC(=O)Cc1ccc(O)cc1 | 150 µM | 59.7% | – | –
O=c1ccc2cc(O[C@@H]3O[C@H](CO)[C@@H](O)[C@H](O)[C@H]3O)c(O)cc2o1 | – | 1.8% | – | –
O=C1C[C@@H](O[C@@H]2O[C@H](CO)[C@@H](O)[C@H](O)[C@H]2OC(=O)Cc2ccc(O)cc2)CO1 | 181 µM | 57.6% | – | –
COC(=O)C[C@@H](CO)O[C@@H]1O[C@H](CO)[C@@H](O)[C@H](OC(=O)Cc2ccccc2)[C@H]1OC(=O)C(=O)c1ccc(O)cc1 | 165 µM | 56.6% | – | –
COc1cc([C@H](OC)[C@@H](CO)Oc2c(OC)cc(-c3cc(=O)c4c(O)cc(O)cc4o3)cc2OC)ccc1O | – | 13.2% | – | –
CC1(C)C[C@H](O)C[C@@]2(C)OC(=O)C=C12 | – | 8.8% | – | –
COc1cc(-c2cc(=O)c3c(O)cc(O)cc3o2)cc(OC)c1O[C@H](CO)[C@@H](O)c1ccc(O)cc1 | – | 8.7% | – | –
O=c1cc(-c2ccc(O)c(O)c2)oc2cc(O)cc(O)c12 [LUTEOLIN] | 39.8 µM | 99.6% | Active | –
C=C1C(=O)O[C@@H]2/C=C(\C)CC/C=C(\C(=O)O[C@@H]3O[C@H](CO)[C@@H](O)[C@H](O)[C@H]3O)CC[C@@H]12 | – | 13.1% | – | –
C[C@H]1O[C@H](O[C@H]2[C@H](O)[C@@H](O)[C@@H](O[C@H]3[C@H](O)[C@@H](O)C(O)O[C@@H]3CO)O[C@@H]2CO)[C@H](O)[C@@H](O)[C@@H]1N[C@H]1C=C(CO)[C@@H](O)[C@H](O)[C@H]1O (stereo partly drawn) [ACARBOSE] | 180 µM | 51.8% | – | –
CC(=O)/C=C/C1=C(C)[C@@H](O)[C@@H](O)CC1(C)C | – | 11.5% | – | –
CC1(C)C[C@@H](O)C[C@@]2(C)OC(=O)C=C12 | – | 6.4% | – | –
Nc1ncnc2c1ncn2[C@@H]1O[C@H](CO)[C@@H](O)[C@H]1O | – | 10.3% | – | –
COc1cc([C@H](OC)[C@H](CO)Oc2c(OC)cc(-c3cc(=O)c4c(O)cc(O)cc4o3)cc2OC)ccc1O | – | 9.1% | – | –
COc1cc(/C=C/CO)cc(OC)c1O[C@@H]1O[C@H](CO)[C@@H](O)[C@H](O)[C@H]1O | – | 1.8% | – | –
CC(=O)/C=C/C1=C(C)[C@@H](O)[C@@H](O[C@@H]2O[C@H](CO)[C@@H](O)[C@H](O)[C@H]2O)CC1(C)C | – | 0% | – | –
O=C(CO)c1c[nH]c2ccccc12 | – | 1.6% | – | –
O=C(Cc1ccc(O)cc1)O[C@H]1[C@@H](O)[C@H](OC(=O)Cc2ccc(O)cc2)[C@H](OC(=O)Cc2ccc(O)cc2)[C@@H](O)[C@@H]1O | 61.2 µM | 77.6% | – | Active
CC(=O)/C=C/[C@]12O[C@@]1(C)C[C@@H](O)CC2(C)C | – | 17.6% | – | –
COc1cc(-c2cc(=O)c3c(O)cc(O)cc3o2)cc(OC)c1O[C@@H](CO)[C@@H](O)c1ccc(O)cc1 | – | 8.3% | – | –
COc1cc(-c2cc(=O)c3c(O)cc(O)cc3o2)cc(OC)c1O [TRICIN] | 162 µM | 59.1% | – | –
COc1cc(-c2cc(=O)c3c(O)cc(O)cc3o2)ccc1O | – | 56.9% | – | –
COc1cc(-c2oc3cc(O)cc(O)c3c(=O)c2O)cc(O)c1OC | 154 µM | 57.4% | – | –

Source: ChEMBL document CHEMBL4184092, “Chemical constituents from Taraxacum officinale and their α-glucosidase inhibitory activities” (Bioorg Med Chem Lett, 2018)
